Laboratory results taken from ChEMBL document CHEMBL2380270, “Radiosynthesis and first evaluation in mice of [(18)F]NS14490 for molecular imaging of α7 nicotinic acetylcholine receptors” (Bioorg Med Chem, 2013).

Key:
[1] = system: Mus musculus; experiment: Biodistribution in CD1 mouse small intestine at 200 to 300 kBq, iv measured at 30 mins by gamma counting analysis; assay type: ADME, organism-based; details: in vivo, 0.5 h
Method in brief: (§1)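 Female CD-1 mice received 200–300 kBq [18F]radiotracer intravenously. Blood and urine were sampled under anaesthesia, then mice were killed by cervical dislocation at 5, 15, 30 or 60 min p.i. (n = 3; control at 60 min n = 7). Organs were removed and weighed, activity was gamma-counted, and uptake was expressed as % injected dose per g wet tissue.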

[2] = system: Stomach; experiment: Biodistribution in CD1 mouse stomach at 200 to 300 kBq, iv measured at 30 mins by gamma counting analysis; assay type: ADME, organism-based; details: in vivo, 0.5 h; method in brief: as §1
[3] = system: Femur; experiment: Biodistribution in CD1 mouse femur at 200 to 300 kBq, iv measured at 15 mins by gamma counting analysis; assay type: ADME, organism-based; details: in vivo, 0.25 h
Method in brief: (§2)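 Female CD-1 mice, 200–300 kBq radiotracer given iv, n = 3 per time point. Animals anaesthetised for blood and urine sampling, then killed by cervical dislocation at 5, 15, 30 or 60 min p.i. Organs removed, weighed and gamma-counted; uptake expressed as % injected dose per g wet tissue.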

[4] = system: Muscle tissue; experiment: Biodistribution in CD1 mouse muscle at 200 to 300 kBq, iv measured at 15 mins by gamma counting analysis; assay type: ADME, organism-based; details: in vivo, 0.25 h; method in brief: as §1
[5] = system: Mus musculus; experiment: Biodistribution in CD1 mouse adrenal at 200 to 300 kBq, iv measured at 15 mins by gamma counting analysis; assay type: ADME, organism-based, Adrenal gland; details: in vivo, 0.25 h; method in brief: as §2
[6] = system: Pancreas; experiment: Biodistribution in CD1 mouse pancreas at 200 to 300 kBq, iv measured at 15 mins by gamma counting analysis; assay type: ADME, organism-based; details: in vivo, 0.25 h; method in brief: as §1
[7] = system: Spleen; experiment: Biodistribution in CD1 mouse spleen at 200 to 300 kBq, iv measured at 15 mins by gamma counting analysis; assay type: ADME, organism-based; details: in vivo, 0.25 h; method in brief: as §1
[8] = system: Kidney; experiment: Biodistribution in CD1 mouse kidney at 200 to 300 kBq, iv measured at 15 mins by gamma counting analysis; assay type: ADME, organism-based; details: in vivo, 0.25 h; method in brief: as §2
[9] = system: Femur; experiment: Biodistribution in CD1 mouse femur at 200 to 300 kBq, iv measured at 5 mins by gamma counting analysis; assay type: ADME, organism-based; details: in vivo; method in brief: as §2
[10] = system: Mus musculus; experiment: Biodistribution in CD1 mouse thymus at 200 to 300 kBq, iv measured at 5 mins by gamma counting analysis; assay type: ADME, organism-based; details: in vivo
Method in brief: (§3)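 Female CD-1 mice given 200–300 kBq tracer intravenously. Animals anaesthetised for blood and urine sampling, then killed by cervical dislocation at 5, 15, 30 or 60 min (n = 3 per time; n = 7 at 60 min). Organs removed and weighed, activity gamma-counted, expressed as % injected dose per g wet weight. Blocking arm: 10 mg/kg i.p. in 0.9% saline, 10 min before tracer; two-tailed unpaired t test versus control.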

[11] = system: Urinary bladder; experiment: Biodistribution in CD1 mouse bladder at 200 to 300 kBq, iv measured at 5 mins by gamma counting analysis; assay type: ADME, organism-based; details: in vivo; method in brief: as §2
[12] = system: Liver; experiment: Biodistribution in CD1 mouse liver at 200 to 300 kBq, iv measured at 5 mins by gamma counting analysis; assay type: ADME, organism-based; details: in vivo; method in brief: as §1
[13] = system: Mus musculus; experiment: Biodistribution in CD1 mouse large intestine at 200 to 300 kBq, iv measured at 5 mins by gamma counting analysis; assay type: ADME, organism-based; details: in vivo; method in brief: as §2
[14] = system: Mus musculus; experiment: Biodistribution in CD1 mouse small intestine at 200 to 300 kBq, iv measured at 5 mins by gamma counting analysis; assay type: ADME, organism-based; details: in vivo; method in brief: as §1
[15] = system: Muscle tissue; experiment: Biodistribution in CD1 mouse muscle at 200 to 300 kBq, iv measured at 60 mins by gamma counting analysis in presence of SSR180711; assay type: ADME, organism-based; details: in vivo, 1 h
Method in brief: (§4)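 Blocking design in female CD-1 mice, n = 7 per group. The blocker was given at 10 mg kg^-1 i.p. in 0.9% saline 10 min before i.v. 200–300 kBq [18F]radiotracer. Mice were killed at 60 min p.i. and organs weighed and gamma-counted as % ID per g wet weight. Blocked groups were compared with controls by two-tailed independent Student's t test.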

[16] = system: Mus musculus; experiment: Biodistribution in CD1 mouse adrenal at 200 to 300 kBq, iv measured at 60 mins by gamma counting analysis in presence of SSR180711; assay type: ADME, organism-based, Adrenal gland; details: in vivo, 1 h
Method in brief: (§5)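 Blocking study in female CD-1 mice, n = 7 per blocker, with a matching control group. SSR180711 or NS6740 given at 10 mg kg⁻¹ ip in 0.9% saline 10 min before iv radiotracer (200–300 kBq). Organs taken at 60 min p.i., weighed and gamma-counted; uptake as % ID per g wet weight. Compared with control by two-tailed independent Student's t test.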

[17] = system: Spleen; experiment: Biodistribution in CD1 mouse spleen at 200 to 300 kBq, iv measured at 60 mins by gamma counting analysis in presence of SSR180711; assay type: ADME, organism-based; details: in vivo, 1 h; method in brief: as §4
[18] = Biodistribution in CD1 mouse urine at 200 to 300 kBq, iv measured at 60 mins by gamma counting analysis in presence of SSR180711; assay type: ADME, organism-based; details: in vivo, 1 h; method in brief: as §3
[19] = system: Stomach; experiment: Biodistribution in CD1 mouse stomach at 200 to 300 kBq, iv measured at 60 mins by gamma counting analysis in presence of SSR180711; assay type: ADME, organism-based; details: in vivo, 1 h; method in brief: as §4
[20] = system: Heart; experiment: Biodistribution in CD1 mouse heart at 200 to 300 kBq, iv measured at 60 mins by gamma counting analysis in presence of SSR180711; assay type: ADME, organism-based; details: in vivo, 1 h; method in brief: as §5
[21] = system: Blood; experiment: Biodistribution in CD1 mouse blood at 200 to 300 kBq, iv measured at 60 mins by gamma counting analysis in presence of SSR180711; assay type: ADME, organism-based; details: in vivo, 1 h; method in brief: as §5
[22] = system: Muscle tissue; experiment: Biodistribution in CD1 mouse muscle at 200 to 300 kBq, iv measured at 60 mins by gamma counting analysis; assay type: ADME, organism-based; details: in vivo, 1 h; method in brief: as §1
[23] = system: Mus musculus; experiment: Biodistribution in CD1 mouse adrenal at 200 to 300 kBq, iv measured at 60 mins by gamma counting analysis; assay type: ADME, organism-based, Adrenal gland; details: in vivo, 1 h; method in brief: as §2
[24] = Biodistribution in CD1 mouse urine at 200 to 300 kBq, iv measured at 60 mins by gamma counting analysis; assay type: ADME, organism-based; details: in vivo, 1 h; method in brief: as §3
[25] = system: Stomach; experiment: Biodistribution in CD1 mouse stomach at 200 to 300 kBq, iv measured at 60 mins by gamma counting analysis; assay type: ADME, organism-based; details: in vivo, 1 h; method in brief: as §1
[26] = system: Mus musculus; experiment: Biodistribution in CD1 mouse small intestine at 200 to 300 kBq, iv measured at 60 mins by gamma counting analysis; assay type: ADME, organism-based; details: in vivo, 1 h; method in brief: as §1
[27] = system: Blood; experiment: Biodistribution in CD1 mouse blood at 200 to 300 kBq, iv measured at 60 mins by gamma counting analysis; assay type: ADME, organism-based; details: in vivo, 1 h; method in brief: as §2
[28] = system: Mus musculus; experiment: Biodistribution in CD1 mouse thymus at 200 to 300 kBq, iv measured at 30 mins by gamma counting analysis; assay type: ADME, organism-based; details: in vivo, 0.5 h; method in brief: as §1
[29] = system: Urinary bladder; experiment: Biodistribution in CD1 mouse bladder at 200 to 300 kBq, iv measured at 30 mins by gamma counting analysis; assay type: ADME, organism-based; details: in vivo, 0.5 h; method in brief: as §2
[30] = system: Kidney; experiment: Biodistribution in CD1 mouse kidney at 200 to 300 kBq, iv measured at 30 mins by gamma counting analysis; assay type: ADME, organism-based; details: in vivo, 0.5 h; method in brief: as §2
[31] = system: Liver; experiment: Biodistribution in CD1 mouse liver at 200 to 300 kBq, iv measured at 30 mins by gamma counting analysis; assay type: ADME, organism-based; details: in vivo, 0.5 h; method in brief: as §1
[32] = system: Mus musculus; experiment: Biodistribution in CD1 mouse large intestine at 200 to 300 kBq, iv measured at 30 mins by gamma counting analysis; assay type: ADME, organism-based; details: in vivo, 0.5 h; method in brief: as §2

O=C(Oc1ccc(Br)cc1)N1CCN2CCC1CC2 [SSR180711]
Drug uptake [1]: 11 % ID/g
Drug uptake [2]: 7.29 % ID/g
Drug uptake [3]: 2.15 % ID/g
Drug uptake [4]: 1.88 % ID/g
Drug uptake [5]: 5.65 % ID/g
Drug uptake [6]: 5.48 % ID/g
Drug uptake [7]: 8.23 % ID/g
Drug uptake [8]: 10.6 % ID/g
Drug uptake [9]: 1.45 % ID/g
Drug uptake [10]: 1.95 % ID/g
Drug uptake [11]: 1.27 % ID/g
Drug uptake [12]: 6.29 % ID/g
Drug uptake [13]: 1.36 % ID/g
Drug uptake [14]: 3.44 % ID/g
Drug uptake [15]: 1.02 % ID/g
Drug uptake [16]: 3.65 % ID/g
Drug uptake [17]: 7.53 % ID/g
Drug uptake [18]: 270 % ID/g
Drug uptake [19]: 7.76 % ID/g
Drug uptake [20]: 1.81 % ID/g
Drug uptake [21]: 0.78 % ID/g
Drug uptake [22]: 1 % ID/g
Drug uptake [23]: 3.01 % ID/g
Drug uptake [24]: 152 % ID/g
Drug uptake [25]: 8.13 % ID/g
Drug uptake [26]: 16.1 % ID/g
Drug uptake [27]: 0.78 % ID/g
Drug uptake [28]: 2.6 % ID/g
Drug uptake [29]: 2.08 % ID/g
Drug uptake [30]: 8.5 % ID/g
Drug uptake [31]: 8.51 % ID/g
Drug uptake [32]: 2.7 % ID/g
